Published values gathered from unrelated publications.
Compare with care: the assays were run in different laboratories.
Target: Serine/threonine-protein kinase 17B (STK17B, Homo sapiens, UniProt O94768)
Residues used in one study (O94768 1-372): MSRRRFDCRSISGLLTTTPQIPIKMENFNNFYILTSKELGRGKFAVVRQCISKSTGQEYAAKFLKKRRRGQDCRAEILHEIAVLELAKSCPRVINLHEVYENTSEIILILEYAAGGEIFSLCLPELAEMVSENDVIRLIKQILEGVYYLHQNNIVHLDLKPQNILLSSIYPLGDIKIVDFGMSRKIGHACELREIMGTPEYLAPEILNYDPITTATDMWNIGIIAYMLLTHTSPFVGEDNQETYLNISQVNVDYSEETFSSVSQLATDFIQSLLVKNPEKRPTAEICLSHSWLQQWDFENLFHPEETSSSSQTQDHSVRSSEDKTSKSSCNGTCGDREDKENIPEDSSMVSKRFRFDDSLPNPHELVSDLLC

Structure (SMILES)	assay	conditions	remaining binding
O=C(NCC1CCOCC1)c1n[nH]cc1NC(=O)c1c(F)cccc1F	binding, competition with immobilised ligand	1 µM	91%
CN(c1nccc(-c2cnn3ncccc23)n1)C1CC1	binding	1 µM	100%
c1cncc(-c2cccc(Nc3nccc(NC4CCCCC4)n3)c2)c1	binding, competition with immobilised ligand	10 µM	77%
CCCOc1ccc([C@H]2[C@H](C(=O)O)[C@@H](c3ccc4c(c3)OCO4)CN2CC(=O)Nc2c(CC)cccc2CC)cc1	cell-free assay, competition with immobilised ligand	1 µM	91%
C=CC(=O)N1CCC(C(=O)NCC(=O)N2CCN(c3nc(-c4cnc(N)nc4C(F)F)nc(N4CCOCC4)n3)CC2)CC1	binding, competition with immobilised ligand	1 µM	97%
CN(C)c1ncc(F)c(-c2cnn3ncccc23)n1	binding	1 µM	87%
C[C@@H]1CN(c2cc(-c3nn(C)c4ccc(OC5(C)CC5)cc34)ncn2)C[C@H](C)O1	cell-free assay, competition with immobilised ligand	1 µM	100%
N[C@@H]1CCN(c2nccc(-c3cnn4ncccc34)n2)C1	binding	1 µM	100%
Cc1cnc(Nc2ccc(C(=O)N3CCC(N4CCCC4)CC3)cc2)nc1-c1cc2ccccc2s1	binding, competition with immobilised ligand	1 µM	0%
C[C@H]1CCN(c2nccc(-c3cnn4ncccc34)n2)C1	binding	1 µM	93%
CN(C)C(=O)Cn1cc(-c2nc(C3(c4ccc(-c5cnc(N)nc5)cc4)CC3)no2)cn1	cell-free assay, competition with immobilised ligand	1 µM	100%
O=C(c1ccc(Nc2nccc(-c3cc4ccccc4s3)n2)cc1)N1CCC(N2CCCC2)CC1	binding, competition with immobilised ligand	1 µM	0%
COc1cnc(Nc2cccc(S(N)(=O)=O)c2)nc1N1CCN(c2ccccc2)CC1	binding, competition with immobilised ligand	1 µM	99%
Cn1cc(Cl)c2c(Oc3c(F)cc(Nc4cc(Cl)nc(N)n4)cc3F)ccnc21	cell-free assay, competition with immobilised ligand	0.1 µM	84%
C[C@@H](c1ccc(-n2cnc3c(N)ncnc32)cc1)N1CCc2nn(C)c(Cc3ccccc3)c2C1=O	binding, competition with immobilised ligand	0.1 µM	100%
CN(C)c1nccc(-c2cnn3ncccc23)n1	binding	1 µM	100%
CS(=O)(=O)c1cc(C2(NC(=O)c3cncc4c3cnn4-c3ccc(F)cc3)CC2)ccn1	cell-free assay, competition with immobilised ligand	1 µM	83%
CN(C)c1nccc(-c2cnc3ncccn23)n1	binding	1 µM	100%
CC(C)CC(=O)N1CCc2nc(-c3ccc(Br)cc3)nc(N(C)Cc3ccccc3)c2C1	cell-free assay, competition with immobilised ligand	0.1 µM	91%
O=C(c1ccc(Nc2ncc(Cl)c(-c3ccc(Cl)s3)n2)cc1)N1CCC(N2CCCC2)CC1	binding, competition with immobilised ligand	1 µM	2.7%
CNC(=O)Nc1ccc2c(c1)[C@@]1(CC2)OC(=O)N(CC(=O)N(Cc2ccc(F)cc2)[C@@H](C)C(F)(F)F)C1=O	cell-free assay, competition with immobilised ligand	1 µM	77%
CCN1CCN(Cc2ccc(C(=O)Nc3ccc(C)c(Oc4ccc5c(c4)CC(=O)N5)c3)cc2C(F)(F)F)CC1	binding, competition with immobilised ligand	1 µM	100%
